The text below walks through data of the M2OR odorant receptor database.

Common to all, as to conditions: stereoisomer not certain
Assay [1] has as its target T1, OR1G1 (Homo sapiens) (UniProt P47890).
T1 sequence (whole entry): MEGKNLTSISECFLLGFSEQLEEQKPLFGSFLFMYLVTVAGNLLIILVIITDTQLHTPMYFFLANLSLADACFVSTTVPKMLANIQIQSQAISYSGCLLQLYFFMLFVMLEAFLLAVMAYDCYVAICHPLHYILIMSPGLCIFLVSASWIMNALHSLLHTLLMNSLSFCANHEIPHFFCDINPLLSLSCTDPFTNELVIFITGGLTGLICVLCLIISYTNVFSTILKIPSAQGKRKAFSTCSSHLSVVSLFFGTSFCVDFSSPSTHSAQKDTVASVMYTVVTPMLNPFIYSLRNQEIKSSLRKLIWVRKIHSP
A digest of the protocol:
(§1)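 Assay methods differ from source to source, frequently being transient luciferase assays in mammalian cell lines. For each receptor–molecule pair, the label responsive (active) applies when the original authors judged the measured signal statistically different from baseline, and non-responsive (inactive) applies otherwise.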

Assay [2] deals with T2, OR1F12P (Homo sapiens) (UniProt Q8NHA8).
T2 sequence (whole entry): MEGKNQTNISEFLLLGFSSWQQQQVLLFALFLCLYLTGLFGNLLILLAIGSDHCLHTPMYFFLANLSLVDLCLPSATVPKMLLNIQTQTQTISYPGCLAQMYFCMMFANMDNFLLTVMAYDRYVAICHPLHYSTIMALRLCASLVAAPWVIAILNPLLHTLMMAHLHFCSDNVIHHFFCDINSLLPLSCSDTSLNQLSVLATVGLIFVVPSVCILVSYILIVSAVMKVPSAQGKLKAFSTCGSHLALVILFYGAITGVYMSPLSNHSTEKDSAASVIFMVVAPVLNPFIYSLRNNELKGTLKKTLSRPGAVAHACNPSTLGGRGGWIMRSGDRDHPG
A digest of the protocol: as §1

The target in assay [3] is T3, OR1I1 (Homo sapiens) (UniProt O60431).
T3 sequence (whole entry): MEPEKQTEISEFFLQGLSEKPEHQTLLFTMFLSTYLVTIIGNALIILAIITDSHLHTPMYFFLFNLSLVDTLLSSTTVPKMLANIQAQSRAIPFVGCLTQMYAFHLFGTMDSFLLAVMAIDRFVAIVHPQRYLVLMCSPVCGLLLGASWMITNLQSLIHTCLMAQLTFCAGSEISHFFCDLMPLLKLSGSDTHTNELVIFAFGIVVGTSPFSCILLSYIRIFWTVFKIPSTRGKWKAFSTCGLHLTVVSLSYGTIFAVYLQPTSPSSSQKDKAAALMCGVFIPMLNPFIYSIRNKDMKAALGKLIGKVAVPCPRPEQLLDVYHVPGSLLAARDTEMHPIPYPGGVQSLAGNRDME
A digest of the protocol:
as §1

Assay [4] concerns the target T4, OR1J1 (Homo sapiens) (UniProt Q8NGS3).
T4 sequence (whole entry): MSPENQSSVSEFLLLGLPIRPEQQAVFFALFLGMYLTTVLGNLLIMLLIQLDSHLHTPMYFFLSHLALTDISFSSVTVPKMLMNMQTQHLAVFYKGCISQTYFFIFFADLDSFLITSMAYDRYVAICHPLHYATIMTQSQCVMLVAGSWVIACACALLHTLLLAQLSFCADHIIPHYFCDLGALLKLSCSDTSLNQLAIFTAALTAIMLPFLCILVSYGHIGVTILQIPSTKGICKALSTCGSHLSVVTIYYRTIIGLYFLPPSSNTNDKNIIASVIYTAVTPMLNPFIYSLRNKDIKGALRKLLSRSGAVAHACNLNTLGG
A digest of the protocol: as §1

The target of assay [5] is T5, OR1J2 (Homo sapiens) (UniProt Q8NGS2).
T5 sequence (whole entry): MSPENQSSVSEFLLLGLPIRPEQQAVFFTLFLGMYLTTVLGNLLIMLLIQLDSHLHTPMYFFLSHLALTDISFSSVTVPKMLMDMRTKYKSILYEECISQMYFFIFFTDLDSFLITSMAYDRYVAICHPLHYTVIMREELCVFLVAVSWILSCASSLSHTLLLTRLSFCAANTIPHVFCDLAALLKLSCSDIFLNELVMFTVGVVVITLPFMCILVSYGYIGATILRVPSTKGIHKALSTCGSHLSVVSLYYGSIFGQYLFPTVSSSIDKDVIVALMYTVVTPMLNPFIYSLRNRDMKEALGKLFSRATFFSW
A digest of the protocol: as §1

In assay [6] the target is T6, OR1J4 (Homo sapiens) (UniProt Q8NGS1).
T6 sequence (whole entry): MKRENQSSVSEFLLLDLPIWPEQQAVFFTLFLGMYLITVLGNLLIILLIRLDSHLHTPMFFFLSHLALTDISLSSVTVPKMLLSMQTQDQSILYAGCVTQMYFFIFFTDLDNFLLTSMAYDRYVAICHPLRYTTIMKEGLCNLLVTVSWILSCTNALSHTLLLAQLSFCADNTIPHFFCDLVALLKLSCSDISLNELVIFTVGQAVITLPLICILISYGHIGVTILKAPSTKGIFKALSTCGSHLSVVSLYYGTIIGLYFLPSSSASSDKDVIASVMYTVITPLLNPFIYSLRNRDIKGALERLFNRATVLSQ
A digest of the protocol: as §1

Assay [7] addresses T7, OR1K1 (Homo sapiens) (UniProt Q8NGR3).
T7 sequence (whole entry): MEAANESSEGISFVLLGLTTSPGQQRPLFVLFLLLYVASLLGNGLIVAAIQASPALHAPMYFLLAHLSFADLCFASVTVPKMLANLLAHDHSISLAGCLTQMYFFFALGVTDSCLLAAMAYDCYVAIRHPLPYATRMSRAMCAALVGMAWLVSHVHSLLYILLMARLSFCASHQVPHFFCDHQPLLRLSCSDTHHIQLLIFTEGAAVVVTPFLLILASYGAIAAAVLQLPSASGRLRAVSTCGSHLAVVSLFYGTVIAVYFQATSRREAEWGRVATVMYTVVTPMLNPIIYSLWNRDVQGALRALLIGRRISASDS
A digest of the protocol: as §1

Assay [8] deals with T8, OR1L1 (Homo sapiens) (UniProt Q8NH94).
T8 sequence (whole entry): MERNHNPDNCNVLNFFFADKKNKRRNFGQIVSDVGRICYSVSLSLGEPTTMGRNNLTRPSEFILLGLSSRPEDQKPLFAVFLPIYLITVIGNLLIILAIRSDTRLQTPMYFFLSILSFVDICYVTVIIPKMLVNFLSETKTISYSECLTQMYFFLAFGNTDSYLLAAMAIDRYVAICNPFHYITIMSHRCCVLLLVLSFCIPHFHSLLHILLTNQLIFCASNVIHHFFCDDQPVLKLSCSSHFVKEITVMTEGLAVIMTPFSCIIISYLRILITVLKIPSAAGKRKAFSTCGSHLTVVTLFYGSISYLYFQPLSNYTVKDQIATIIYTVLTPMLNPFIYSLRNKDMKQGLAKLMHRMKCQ
A digest of the protocol:
as §1

The target in assay [9] is T9, OR1L3 (Homo sapiens) (UniProt Q8NH93).
T9 sequence (whole entry): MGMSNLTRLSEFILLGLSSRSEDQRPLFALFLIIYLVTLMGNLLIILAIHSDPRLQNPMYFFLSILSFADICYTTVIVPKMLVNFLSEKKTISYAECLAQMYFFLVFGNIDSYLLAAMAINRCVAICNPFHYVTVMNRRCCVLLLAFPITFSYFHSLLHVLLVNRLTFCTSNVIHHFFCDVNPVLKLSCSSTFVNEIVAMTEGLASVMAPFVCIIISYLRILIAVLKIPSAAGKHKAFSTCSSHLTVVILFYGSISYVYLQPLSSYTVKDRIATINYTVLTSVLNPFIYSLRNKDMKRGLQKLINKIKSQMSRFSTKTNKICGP
A digest of the protocol:
as §1

Assay [10] addresses T10, OR1L4 (Homo sapiens) (UniProt Q8NGR5).
T10 sequence (whole entry): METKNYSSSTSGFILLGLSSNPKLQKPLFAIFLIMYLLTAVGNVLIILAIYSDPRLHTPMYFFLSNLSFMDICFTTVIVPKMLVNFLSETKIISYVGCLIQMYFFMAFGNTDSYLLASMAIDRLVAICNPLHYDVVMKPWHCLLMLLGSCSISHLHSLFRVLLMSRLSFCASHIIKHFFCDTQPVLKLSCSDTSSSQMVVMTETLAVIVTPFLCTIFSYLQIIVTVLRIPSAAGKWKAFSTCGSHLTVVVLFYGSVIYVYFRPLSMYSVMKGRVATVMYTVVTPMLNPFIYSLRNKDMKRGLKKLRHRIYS
A digest of the protocol:
as §1

For assay [11], the target named is T11, OR1L6 (Homo sapiens) (UniProt Q8NGR2).
T11 sequence (whole entry): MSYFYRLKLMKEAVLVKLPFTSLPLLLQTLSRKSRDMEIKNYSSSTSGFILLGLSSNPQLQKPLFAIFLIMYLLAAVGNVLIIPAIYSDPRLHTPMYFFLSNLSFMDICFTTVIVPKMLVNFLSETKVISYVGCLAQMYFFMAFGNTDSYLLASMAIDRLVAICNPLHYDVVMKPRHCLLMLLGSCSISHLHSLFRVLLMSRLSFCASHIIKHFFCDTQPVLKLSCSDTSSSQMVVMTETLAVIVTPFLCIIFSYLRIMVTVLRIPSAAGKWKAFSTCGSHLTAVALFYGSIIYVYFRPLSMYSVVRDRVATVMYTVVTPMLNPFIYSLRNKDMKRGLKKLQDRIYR
A digest of the protocol: as §1

The target of assay [12] is T12, OR1L8 (Homo sapiens) (UniProt Q8NGR8).
T12 sequence (whole entry): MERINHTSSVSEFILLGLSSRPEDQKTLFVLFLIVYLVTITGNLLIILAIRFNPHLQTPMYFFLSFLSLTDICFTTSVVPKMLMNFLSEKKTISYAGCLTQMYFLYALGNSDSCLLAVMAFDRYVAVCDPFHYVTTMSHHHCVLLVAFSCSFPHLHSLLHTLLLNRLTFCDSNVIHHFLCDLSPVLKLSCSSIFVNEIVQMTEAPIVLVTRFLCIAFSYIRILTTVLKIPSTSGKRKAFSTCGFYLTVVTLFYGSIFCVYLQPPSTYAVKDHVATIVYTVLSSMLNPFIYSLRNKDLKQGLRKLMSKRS
A digest of the protocol:
as §1

Assay [13] concerns the target T13, OR1M1 (Homo sapiens) (UniProt Q8NGA1).
T13 sequence (whole entry): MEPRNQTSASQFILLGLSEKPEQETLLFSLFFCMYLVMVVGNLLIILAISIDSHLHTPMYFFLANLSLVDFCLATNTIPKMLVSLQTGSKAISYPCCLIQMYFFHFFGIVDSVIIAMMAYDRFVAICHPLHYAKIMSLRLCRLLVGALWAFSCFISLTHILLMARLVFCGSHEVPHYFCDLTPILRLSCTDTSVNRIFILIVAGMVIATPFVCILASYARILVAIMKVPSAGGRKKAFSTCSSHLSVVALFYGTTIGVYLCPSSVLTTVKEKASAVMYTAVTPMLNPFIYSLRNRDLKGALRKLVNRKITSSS
A digest of the protocol: as §1

For assay [14], the target named is T14, OR1N1 (Homo sapiens) (UniProt Q8NGS0).
T14 sequence (whole entry): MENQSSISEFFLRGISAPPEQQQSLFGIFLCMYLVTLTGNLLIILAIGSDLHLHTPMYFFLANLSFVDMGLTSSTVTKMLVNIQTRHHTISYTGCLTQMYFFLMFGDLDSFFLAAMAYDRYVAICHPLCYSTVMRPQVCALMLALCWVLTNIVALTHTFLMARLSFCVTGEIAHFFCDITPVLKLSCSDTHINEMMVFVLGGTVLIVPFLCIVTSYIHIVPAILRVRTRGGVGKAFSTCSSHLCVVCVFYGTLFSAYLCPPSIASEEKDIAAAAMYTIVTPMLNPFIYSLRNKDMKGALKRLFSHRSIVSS
A digest of the protocol:
as §1

The test system of assay [15] is T15, OR1F1.
T15 sequence (whole entry): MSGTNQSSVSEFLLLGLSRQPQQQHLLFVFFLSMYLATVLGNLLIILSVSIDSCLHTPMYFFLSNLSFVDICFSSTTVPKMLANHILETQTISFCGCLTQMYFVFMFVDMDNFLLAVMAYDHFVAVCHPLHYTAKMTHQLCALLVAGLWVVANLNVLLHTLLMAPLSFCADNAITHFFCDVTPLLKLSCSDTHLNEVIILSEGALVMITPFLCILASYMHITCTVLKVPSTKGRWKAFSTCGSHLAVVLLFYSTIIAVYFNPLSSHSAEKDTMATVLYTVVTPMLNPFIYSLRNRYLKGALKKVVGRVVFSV
A digest of the protocol:
as §1

As to `CCCCCCC(C)O` (stereo not drawn), in assay [1], the “odorant receptor agonist call” value was “active”.
`CCCCC(S)C(C)CO` (stereo not drawn): the “odorant receptor agonist call” value in [2], in assay [1], in assay [3], in assay [4], in [5] and in assay [7] was “inactive” throughout. Moreover, the “odorant receptor agonist call” value in [8], in assay [9], in assay [10], in assay [11], in assay [12] and in [13] was “inactive” in each case. In addition, in assay [14], the “odorant receptor agonist call” value was “inactive”. For the same molecule, in assay [6], the “odorant receptor agonist call” value was “active”.
In the case of `O=CN1CCCCC1`, in assay [15], the “odorant receptor agonist call” value is “inactive”.
On to `CCCCCCCCCCCCO`, for which, in [1], the “odorant receptor agonist call” value is “active”.
Same read-out and setting: then `CC(=O)OCCC(C)C`, with “active”.
